Molecules are shown by their SMILES. Bounds are passed on as bounds.

A short description of assay [1]: Antiinflammatory activity in human neutrophils assessed as inhibition of fMLP/CB-induced elastase release at 10 uM incubated for 5 mins prior to fMLP/CB challenge. Type of assay: functional. To be noted: Neutrophil. An outline of the steps:
(§1)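 Donor neutrophils (healthy adults, 20−30 y), purified by dextran sedimentation, Ficoll Hypaque and hypotonic lysis, kept in Ca2+-free HBSS pH 7.4 at 4 °C. Cells at 6 × 10^5/mL with MeO-Suc-Ala-Ala-Pro-Val-p-nitroanilide 100 μM as elastase substrate, equilibrated 37 °C 2 min before compound addition. Mean ± SEM, n = 3 or 4.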

A short description of assay [2]: Antiinflammatory activity in human neutrophils assessed as inhibition of fMLP/CB-induced elastase release incubated for 5 mins prior to fMLP/CB challenge. Type of assay: functional, cell-based. To be noted: Neutrophil. A digest of the protocol:
as §1

A short description of assay [3]: Antiinflammatory activity in human neutrophils assessed as inhibition of fMLP/CB-induced superoxide anion generation at 10 uM incubated for 5 mins prior to fMLP/CB challenge. Type of assay: functional. To be noted: Neutrophil. A digest of the protocol: (§2)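 Neutrophils from healthy adult donors (20−30 y), enriched by dextran sedimentation, Ficoll Hypaque centrifugation and hypotonic lysis, held in Ca2+-free HBSS pH 7.4 at 4 °C. Cells (6 × 10^5/mL) with ferricytochrome c 0.5 mg/mL and Ca2+ 1 mM, 37 °C 2 min, DMSO control. CB 1 μg/mL 3 min, then fMLP 100 nM 10 min. O2•− read as SOD-inhibitable cytochrome c reduction. Mean ± SEM, n = 3 or 4.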

Assay [4] is described as follows: Antiinflammatory activity in human neutrophils assessed as inhibition of fMLP/CB-induced superoxide anion generation incubated for 5 mins prior to fMLP/CB challenge. Type of assay: functional, cell-based. To be noted: Neutrophil. An outline of the steps:
as §2

For the next assay, the system named is K562. The assay can be described thus: Cytotoxicity against human K562 cells after 6 hrs by Alamar Blue assay. Type of assay: functional. To be noted: K562, 6 h, read-out: ED50 (the source's name). A general note: Resazurin is reduced to fluorescent resorufin, in cell work by metabolically active cells.
Another assay relates to MOLT-4. The assay can be described thus: Cytotoxicity against human MOLT4 cells after 6 hrs by Alamar Blue assay. Type of assay: functional. The following applies: MOLT-4, 6 h, read-out: ED50 (the source's name).
The subject of a further assay is T47D. The assay can be described thus: Cytotoxicity against human T47D cells after 3 hrs by Alamar Blue assay. Type of assay: functional. The following applies: read-out: ED50 (the source's name).

One may read the inhibition as the change of the read-out against control, counted positive when it falls. The IC50 is the concentration that gives 50% inhibition. Consider `CC(=O)O[C@H]1[C@H](C(C)C)[C@@H]2[C@@H]([C@H]3C[C@](C)(O)[C@@H](OC(C)=O)CC[C@@](C)(OC(C)=O)[C@@H]2O3)[C@](O)(CCl)[C@H]1OC(C)=O`, for which the inhibition at 10 µM in assay [1] came to 6.42%; in assay [3], 9.36%. The half-maximal inhibitory concentration (IC50) in assay [2] and in assay [4] was above 10 µM each time.
As to `CC(=O)O[C@H]1[C@H](C(C)C)[C@@H]2[C@@H]([C@H]3C[C@](C)(O)[C@H](O)CC[C@@](C)(OC(C)=O)[C@@H]2O3)[C@](O)(CCl)[C@H]1OC(C)=O`, the inhibition at 10 µM in assay [1] is 7.3%; in assay [3], 5.02%. In addition, the IC50 in assay [2] and in assay [4] was above 10 µM in each case.
Turning to `CC(=O)O[C@H]1C[C@H](C(C)C)[C@@H]2[C@@H]([C@H]3C[C@](C)(O)[C@@H](OC(C)=O)CC[C@@](C)(OC(C)=O)[C@@H]2O3)[C@]1(O)CCl`, the inhibition at 10 µM was -1.19% in assay [1] and 8.92% in assay [3]. For the same compound, the IC50 in assay [2] and in assay [4] was above 10 µM in each case.
For `CC(=O)O[C@H]1C[C@H](C(C)C)[C@@H]2[C@@H]([C@H]3C[C@](C)(O)[C@@H](O)CC[C@@](C)(OC(C)=O)[C@@H]2O3)[C@]1(O)CCl`, the inhibition at 10 µM in assay [1] was 9.18%; in assay [3], 3.37%. For the same compound, the half-maximal inhibitory concentration (IC50) in assay [2] and in assay [4] was above 10 µM throughout.
For the compound `C=C1[C@H]2[C@@H]([C@@H](C(C)C)C[C@@H]1O)[C@H]1O[C@@H]2C[C@](C)(O)[C@@H](OC(=O)Cc2ccccc2)CC[C@@]1(C)OC(=O)CCC`, the inhibition at 10 µM in assay [1] came out at 89.2%; in assay [3], 81.6%. The figures for the 50% inhibitory concentration (IC50) in assay [2] and in assay [4] were 2.92 µM and 3.13 µM, respectively. The EC50 with K562 amounted to 7.97 µM; with MOLT-4, 4.35 µM; with T47D, 8.58 µM.
As for `C=C1[C@H]2[C@@H]([C@H](C(C)C)[C@H](OC(C)=O)[C@@H]1O)[C@H]1O[C@@H]2C[C@](C)(O)[C@@H](OC(C)=O)CC[C@@]1(C)OC(=O)CCC`, the inhibition at 10 µM came out at 6.47% in assay [1] and 10.5% in assay [3]. Besides, the IC50 in assay [2] and in assay [4] was above 10 µM in each case.
As for `C=C1[C@H]2[C@@H]([C@@H](C(C)C)[C@H](O)[C@@H]1OC(C)=O)[C@H]1O[C@@H]2C[C@](C)(O)[C@@H](OC(C)=O)CC[C@@]1(C)OC(=O)CCC`, the figures for the inhibition at 10 µM in assay [1] and in assay [3] were 16.8% and 2.92%, respectively. Moreover, the IC50 in assay [2] and in assay [4] was above 10 µM throughout.
Consider `C=C1[C@H]2[C@@H]([C@@H](C(C)C)[C@H](OC(C)=O)[C@@H]1O)[C@H]1O[C@@H]2C[C@](C)(O)[C@@H](O)CC[C@@]1(C)OC(=O)CCC`, for which the inhibition at 10 µM turned out to be 7.35% in assay [1] and 1.17% in assay [3]. Also, the IC50 in assay [2] and in assay [4] was above 10 µM each time.
Take `C=C1[C@H]2[C@H]([C@H]3O[C@@H]2C[C@](C)(O)[C@@H](OC(C)=O)CC[C@@]3(C)OC(C)=O)[C@H](C(C)C)C[C@@H]1O`: the results for the inhibition at 10 µM in assay [1] and in assay [3] were 7.33% and 14.7%, respectively. In addition, the IC50 in assay [2] and in assay [4] was above 10 µM throughout.
Take `C=C1[C@H]2[C@@H]([C@@H](C(C)C)C[C@@H]1O)[C@H]1O[C@@H]2C[C@](C)(O)[C@@H](O)CC[C@@]1(C)OC(C)=O`: the inhibition at 10 µM in assay [1] is 11.6%; in assay [3], 7.14%. In addition, the 50% inhibitory concentration (IC50) in assay [2] and in assay [4] was above 10 µM each time.
For the compound `C=C1C[C@H]2O[C@H]([C@H]3[C@@H]2C(=C)[C@@H](O)C[C@@H]3C(C)C)[C@](C)(OC(C)=O)CC[C@@H]1O`, the inhibition at 10 µM in assay [1] came out at 0.62%; in assay [3], 3.2%. The IC50 in assay [2] and in assay [4] was above 10 µM in each case.
With `O=c1[nH]cc(F)c(=O)[nH]1` [FLUOROURACIL], the EC50 is 16.2 µM in the assay on K562, 15.1 µM in the assay with MOLT-4 and 50.2 µM with T47D.

These data come from ChEMBL document CHEMBL2424517, “Eunicellin-based diterpenoids from the Formosan soft coral Klyxum molle with inhibitory activity on superoxide generation and elastase release by neutrophils” (J Nat Prod, 2013).
